The values below come from ChEMBL document CHEMBL1121452, “8-Chloro-1-methyl-6-phenyl-4H-s-triazolo[4,3-a][1,4]benzodiazepines with substituents at C-4” (1980).

Molecules are shown by their SMILES.

What all share (type): functional
The species named for test [1] is Mus musculus. As to the kind of experiment: Loss of traction (TR) was evaluated in CF1 mice. A digest of the protocol:
(§1)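 Compounds dissolved or suspended in 0.25% aqueous methylcellulose and given ip to mice in groups of four or six per dose, at several dose levels spaced 0.3 log units apart. Scoring follows previously described procedures. ED50 values in mg/kg were calculated by the Spearman-Karber method.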

The species named for test [2] is Mus musculus. The test can be described thus: Evaluated for the pentylene induced clonic convulsions (P) in CF1 mice. An outline of the steps: as §1
Test [3] is filed under the species Mus musculus. As to the kind of experiment: Evaluated for the antagonism of nicotine induced death (D) in CF1 mice. A digest of the protocol:
as §1

Test [4] is filed under the species Mus musculus. As to the kind of experiment: Evaluated for antagonistic activity on nicotine-induced tonic-extensor convulsions (TE) in CF1 mice. A digest of the protocol: as §1
Test [5] is filed under the species Mus musculus. As to the kind of experiment: Loss of righting reflex (LORR) was evaluated in CF1 mice. An outline of the steps: as §1
The species named for test [6] is Mus musculus. The test can be described thus: Loss of righting reflex (LORR) was evaluated in mice. An outline of the steps:
as §1

Test [7] is filed under the species Mus musculus. The test can be described thus: Loss of traction (TR) was evaluated in mice. An outline of the steps: as §1

Take `CC(=O)OC1N=C(c2ccccc2)c2cc(Cl)ccc2-n2c(C)nnc21` (centres undefined): the ED50 was 18 mg/kg in the test listed under Mus musculus [1]; 8.9 mg/kg in the test filed under Mus musculus [2]; 1 mg/kg in the test listed under Mus musculus [3]; 1 mg/kg in the test filed under Mus musculus [4]; > 200 mg/kg in the test filed under Mus musculus [5].
In the case of `Cc1nnc2n1-c1ccc(Cl)cc1C(c1ccccc1)=NC2C` (centres undefined), the ED50 was 1.8 mg/kg in the test listed under Mus musculus [1]; 0.1 mg/kg in the test filed under Mus musculus [2]; > 200 mg/kg in the test listed under Mus musculus [6]; 0.056 mg/kg in the test listed under Mus musculus [3]; 0.056 mg/kg in the test listed under Mus musculus [4].
Take `CCOC(=O)C1(C)N=C(c2ccccc2)c2cc(Cl)ccc2-n2c(C)nnc21` (centres undefined): the ED50 is 112 mg/kg in the test filed under Mus musculus [1]; 40 mg/kg in the test listed under Mus musculus [2]; 18 mg/kg in the test filed under Mus musculus [3]; 16 mg/kg in the test filed under Mus musculus [4]; > 200 mg/kg in the test listed under Mus musculus [5].
`CCOC(=O)CC1(C(=O)OCC)N=C(c2ccccc2)c2cc(Cl)ccc2-n2c(C)nnc21` (centres undefined): the ED50 is > 200 mg/kg in the test listed under Mus musculus [1]; > 50 mg/kg in the test filed under Mus musculus [2]; > 200 mg/kg in the test filed under Mus musculus [3]; > 200 mg/kg in the test listed under Mus musculus [4]; > 200 mg/kg in the test filed under Mus musculus [5].
For the compound `Cc1nnc2n1-c1ccc(Cl)cc1C(c1ccccc1)NC2=O` (centres undefined), the ED50 in the test filed under Mus musculus [1] is > 100 mg/kg; in the test listed under Mus musculus [2], > 25 mg/kg; in the test listed under Mus musculus [4], > 100 mg/kg; in the test listed under Mus musculus [5], > 100 mg/kg.
Regarding `Cc1nnc2n1-c1ccc(Cl)cc1C(c1ccccc1)=[N+]([O-])C2`, the ED50 in the test listed under Mus musculus [1] was 10 mg/kg; in the test filed under Mus musculus [2], 1.8 mg/kg; in the test filed under Mus musculus [3] it was 0.2 mg/kg; in the test listed under Mus musculus [4], 0.2 mg/kg; in the test filed under Mus musculus [5] it was > 200 mg/kg.
`Cc1nnc2n1-c1ccc(Cl)cc1C(c1ccccc1)=NC2N` (centres undefined): the ED50 in the test filed under Mus musculus [1] is 18 mg/kg; in the test filed under Mus musculus [2] it was 3.5 mg/kg; in the test listed under Mus musculus [6] it was > 100 mg/kg; in the test listed under Mus musculus [3] it was 0.63 mg/kg; in the test filed under Mus musculus [4] it was 0.36 mg/kg.
For `CCOC(=O)C1N=C(c2ccccc2)c2cc(Cl)ccc2-n2c(C)nnc21` (centres undefined), the ED50 in the test filed under Mus musculus [1] is > 100 mg/kg; in the test filed under Mus musculus [2], > 100 mg/kg; in the test listed under Mus musculus [6], > 100 mg/kg; in the test filed under Mus musculus [3], 45 mg/kg; in the test listed under Mus musculus [4], 50 mg/kg.
On to `Cc1nnc2n1-c1ccc(Cl)cc1C1(c3ccccc3)ON1C2` (centres undefined), for which the ED50 is 2.5 mg/kg in the test listed under Mus musculus [1]; 0.2 mg/kg in the test listed under Mus musculus [2]; 0.12 mg/kg in the test listed under Mus musculus [3]; 0.12 mg/kg in the test listed under Mus musculus [4]; > 25 mg/kg in the test filed under Mus musculus [5].
On to `Cc1nnc2n1-c1ccc(Cl)cc1C(c1ccccc1)=NC2CC(=O)O` (centres undefined), for which the median effective dose (ED50) in the test filed under Mus musculus [1] was 13 mg/kg; in the test filed under Mus musculus [2] it was 5 mg/kg; in the test filed under Mus musculus [6], > 200 mg/kg; in the test filed under Mus musculus [3] it was 0.9 mg/kg; in the test filed under Mus musculus [4] it was 0.9 mg/kg.
On to `Cc1nnc2n1-c1ccc(Cl)cc1C(c1ccccc1)N=C2N` (centres undefined), for which the ED50 in the test listed under Mus musculus [1] is > 200 mg/kg; in the test filed under Mus musculus [2] it was > 100 mg/kg; in the test listed under Mus musculus [3] it was 40 mg/kg; in the test listed under Mus musculus [4], 40 mg/kg; in the test filed under Mus musculus [5] it was > 200 mg/kg.
On to `CCOC(=O)C1(N)N=C(c2ccccc2)c2cc(Cl)ccc2-n2c(C)nnc21` (centres undefined), for which the ED50 is 159 mg/kg in the test filed under Mus musculus [1]; 32 mg/kg in the test filed under Mus musculus [2]; 4.5 mg/kg in the test listed under Mus musculus [3]; 3.1 mg/kg in the test filed under Mus musculus [4]; > 200 mg/kg in the test filed under Mus musculus [5].
The matching figures for `Cc1nnc2n1-c1ccc(Cl)cc1C(c1ccccc1)=NC2O` (centres undefined) [4-HYDROXY-ALPRAZOLAM]: 23 mg/kg, 8.9 mg/kg, 4 mg/kg, 4 mg/kg and > 50 mg/kg.
On to `Cc1nnc2n1-c1ccc(Cl)cc1C(c1ccccc1)=NC2` [ALPRAZOLAM], for which the ED50 in the test filed under Mus musculus [2] is 0.2 mg/kg; in the test filed under Mus musculus [3] it was 0.02 mg/kg; in the test listed under Mus musculus [4] it was 0.02 mg/kg; in the test filed under Mus musculus [7] it was 0.6 mg/kg; in the test filed under Mus musculus [5], > 100 mg/kg.
